In ChEMBL document CHEMBL4145448, “Broad activity of diphenyleneiodonium analogues against Mycobacterium tuberculosis, malaria parasites and bacterial pathogens” (Eur J Med Chem, 2018):

Experiments:
[1] = Selectivity index, ratio of CC50 for human HepG2 cells in presence of 1% FBS to MIC for Mycobacterium tuberculosis H37Rv ATCC 25618; type: toxicity; details: read-out: Selectivity Index
[2] = Selectivity index, ratio of CC50 for human HepG2 cells in presence of 1% FBS to MIC for Pseudomonas aeruginosa isolate 18878B klon 1; type: toxicity; details: read-out: Selectivity Index
How it was run: (§1)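 Selectivity index is CC50 (1% FBS) divided by MIC. […] They then got compound at 300 to 0.14 µM (3-fold steps) for 24 h at 37 °C, 5% CO2. Resazurin (10 µM, 2 h) was read at ex/em 560/590 in duplicate wells. For MIC, CLSI broth microdilution was run in CaMHB with ~10^6 cfu/mL inoculum and 0–128 µM compound.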

Klebsiella pneumoniae [3] = experiment: Antibacterial activity against Klebsiella pneumoniae isolate 1 after 18 hrs by broth microdilution method; type: functional; details: isolate 1, 18 h
How it was run: (§2)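 Broth microdilution per CLSI in cation-adjusted Mueller-Hinton broth. 100 µL inoculum (~10^6 cfu/mL in CaMHB) mixed with 100 µL CaMHB containing compound, 0 to 128 µM. Incubated 18 h at 37 °C. MIC taken as the lowest concentration with no visible growth. Polymyxin B served as positive control. Isolates were stored at -80 °C in tryptone soy broth with 20% glycerol.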

[4] = Selectivity index, ratio of CC50 for human HepG2 cells in presence of 1% FBS to MIC for vancomycin-intermediate Staphylococcus aureus ATCC 700698; type: toxicity; details: read-out: Selectivity Index; how it was run: as §1
[5] = Selectivity index, ratio of CC50 for human HepG2 cells in presence of 1% FBS to MIC for Escherichia coli N11281; type: toxicity; details: read-out: Selectivity Index
Escherichia coli [6] = experiment: Antibacterial activity against Escherichia coli N11281 after 18 hrs by broth microdilution method; type: functional; details: N11281, 18 h; how it was run: as §2
Acinetobacter baumannii [7] = experiment: Antibacterial activity against Acinetobacter baumannii isolate 07AC-336 after 18 hrs by broth microdilution method; type: functional; details: isolate 07AC-336, 18 h; how it was run: as §2
Acinetobacter baumannii [8] = experiment: Antibacterial activity against Acinetobacter baumannii isolate 246-01-C after 18 hrs by broth microdilution method; type: functional; how it was run: as §2
Pseudomonas aeruginosa [9] = experiment: Antibacterial activity against Pseudomonas aeruginosa QLD PSA 1 after 18 hrs by broth microdilution method; type: functional; details: QLD PSA 1, 18 h; how it was run: as §2
[10] = Selectivity index, ratio of CC50 for human HepG2 cells in presence of 1% FBS to MIC for Escherichia coli N4149; type: toxicity; details: read-out: Selectivity Index
Pseudomonas aeruginosa [11] = experiment: Antibacterial activity against Pseudomonas aeruginosa isolate 18878B klon 1 after 18 hrs by broth microdilution method; type: functional; details: isolate 18878B klon 1, 18 h; how it was run: as §2
Klebsiella pneumoniae [12] = experiment: Antibacterial activity against Klebsiella pneumoniae isolate 248-33-D after 18 hrs by broth microdilution method; type: functional; how it was run: as §2
[13] = Selectivity index, ratio of CC50 for human HepG2 cells in presence of 1% FBS to MIC for vancomycin-resistant Enterococcus faecium ATCC 700221; type: toxicity; details: read-out: Selectivity Index; how it was run: as §1
[14] = Selectivity index, ratio of CC50 for human HepG2 cells in presence of 1% FBS to MIC for Klebsiella pneumoniae isolate 1; type: toxicity; details: read-out: Selectivity Index
[15] = Selectivity index, ratio of CC50 for human HepG2 cells in presence of 1% FBS to MIC for Klebsiella pneumoniae isolate 248-33-D; type: toxicity; details: read-out: Selectivity Index
Pseudomonas aeruginosa [16] = experiment: Antibacterial activity against Pseudomonas aeruginosa isolate 912 after 18 hrs by broth microdilution method; type: functional; details: isolate 912, 18 h; how it was run: as §2
[17] = Selectivity index, ratio of CC50 for human HepG2 cells in presence of 1% FBS to MIC for vancomycin-resistant Staphylococcus aureus ATCC 700699; type: toxicity; details: read-out: Selectivity Index; how it was run: as §1
Escherichia coli [18] = experiment: Antibacterial activity against Escherichia coli N4149 after 18 hrs by broth microdilution method; type: functional; details: N4149, 18 h; how it was run: as §2
Klebsiella pneumoniae [19] = experiment: Antibacterial activity against Klebsiella pneumoniae isolate 224-11-C after 18 hrs by broth microdilution method; type: functional; how it was run: as §2
[20] = system: Mycobacterium tuberculosis; experiment: Antimycobacterial activity against Mycobacterium tuberculosis H37Rv ATCC 25618 after 7 days by resazurin dye based assay; type: functional; details: H37Rv ATCC 25618, 168 h
How it was run: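 H37Rv grown at 37 °C in 7H9 with 10% ADC, 0.5% glycerol and 0.02% tyloxapol. Compounds serially diluted in water, 0 to 10 µM, in triplicate. Culture adjusted to OD600 0.001 and incubated 7 days at 37 °C. Resazurin (0.05% w/v) added for 4-24 h and fluorescence read at 590 nm. MIC is the lowest concentration giving complete growth inhibition versus untreated. Rifampicin served as control.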

Staphylococcus aureus = experiment: Antibacterial activity against vancomycin-resistant Staphylococcus aureus ATCC 700699 after 18 hrs by broth microdilution method; type: functional; details: ATCC 700699, 18 h; how it was run: as §2
[21] = Selectivity index, ratio of CC50 for human HepG2 cells in presence of 1% FBS to IC50 for CQ-sensitive GFP-fused Plasmodium falciparum D10; type: toxicity; details: read-out: Ratio IC50
[22] = Cytotoxicity against human HepG2 cells after 24 hrs in presence of 1% FBS by resazurin dye based assay; type: cell-based
How it was run: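 HepG2 cells seeded at 4000/well in DMEM with 1% FBS and allowed to attach for 24 h at 37 °C, 5% CO2. Compounds added from 300 to 0.14 µM in 3-fold steps and incubated 24 h. 10 µM resazurin added for 2 h, fluorescence read at ex/em 560/590. Percent viability computed relative to untreated and negative controls, duplicate wells.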

[23] = Selectivity index, ratio of CC50 for human HepG2 cells in presence of 1% FBS to MIC for Acinetobacter baumannii isolate 246-01-C; type: toxicity; details: read-out: Selectivity Index
Pseudomonas aeruginosa [24] = experiment: Antibacterial activity against Pseudomonas aeruginosa ATCC 27853 after 18 hrs by broth microdilution method; type: functional; details: ATCC 27853, 18 h; how it was run: as §2
[25] = Selectivity index, ratio of CC50 for human HepG2 cells in presence of 1% FBS to MIC for Pseudomonas aeruginosa isolate M146201; type: toxicity; details: read-out: Selectivity Index; how it was run: as §1
[26] = Selectivity index, ratio of CC50 for human HepG2 cells in presence of 1% FBS to MIC for Pseudomonas aeruginosa QLD PSA 1; type: toxicity; details: read-out: Selectivity Index; how it was run: as §1
Klebsiella pneumoniae [27] = experiment: Antibacterial activity against Klebsiella pneumoniae isolate M320445 after 18 hrs by broth microdilution method; type: functional; details: isolate M320445, 18 h; how it was run: as §2
[28] = Selectivity index, ratio of CC50 for human HepG2 cells in presence of 1% FBS to MIC for Acinetobacter baumannii ATCC 19606; type: toxicity; details: read-out: Selectivity Index
[29] = Selectivity index, ratio of CC50 for human HepG2 cells in presence of 1% FBS to MIC for Klebsiella pneumoniae ATCC 13883; type: toxicity; details: read-out: Selectivity Index
[30] = Selectivity index, ratio of CC50 for human HepG2 cells in presence of 1% FBS to MIC for Klebsiella pneumoniae isolate 224-11-C; type: toxicity; details: read-out: Selectivity Index
Acinetobacter baumannii [31] = experiment: Antibacterial activity against Acinetobacter baumannii ATCC 19606 col10 after 18 hrs by broth microdilution method; type: functional; details: ATCC 19606 = CIP 70.34 = JCM 6841 col10, 18 h; how it was run: as §2
[32] = Selectivity index, ratio of CC50 for human HepG2 cells in presence of 1% FBS to MIC for Acinetobacter baumannii ATCC 17978 col10; type: toxicity; details: read-out: Selectivity Index

Compound | selectivity ratio [1] | selectivity ratio [2] | MIC (Klebsiella pneumoniae [3]) | selectivity ratio [4] | selectivity ratio [5] | MIC (Escherichia coli [6]) | MIC (Acinetobacter baumannii [7]) | MIC (Acinetobacter baumannii [8]) | MIC (Pseudomonas aeruginosa [9]) | selectivity ratio [10] | MIC (Pseudomonas aeruginosa [11]) | MIC (Klebsiella pneumoniae [12]) | selectivity ratio [13] | selectivity ratio [14] | selectivity ratio [15] | MIC (Pseudomonas aeruginosa [16]) | selectivity ratio [17] | MIC (Escherichia coli [18]) | MIC (Klebsiella pneumoniae [19]) | MIC [20] | other results
Cc1ccc2c(c1)-c1ccccc1[I+]2 | 66 | 4.2 | > 72 µM | 2.2 | 0.52 | 72 µM | 18 µM | 9 µM | 36 µM | > 0.52 | 9 µM | 72 µM | 8.3 | > 0.52 | 0.52 | 9 µM | 2.2 | > 72 µM | > 72 µM | 0.57 µM | MIC (Staphylococcus aureus): 18 µM; selectivity ratio [21]: 500; CC50 at 24 h [22]: 37.5 µM; selectivity ratio [23]: 4.2; MIC (Pseudomonas aeruginosa [24]): > 73 µM; selectivity ratio [25]: 1; selectivity ratio [26]: 1; MIC (Klebsiella pneumoniae [27]): 72 µM; selectivity ratio [28]: 2.2; selectivity ratio [29]: 0.52; selectivity ratio [30]: > 0.52; MIC (Acinetobacter baumannii [31]): 9 µM; selectivity ratio [32]: 33
Fc1ccc2c(c1)-c1ccccc1[I+]2 | 41 | 5.3 | 36 µM | 0.67 | 0.67 | 18 µM | 9.1 µM | 4.5 µM | 18 µM | 0.33 | 2.2 µM | 18 µM | 2.7 | 0.33 | 0.67 | 2.2 µM | 1.3 | 36 µM | 36 µM | 0.29 µM | MIC (Staphylococcus aureus): 9.1 µM; selectivity ratio [21]: 125; CC50 at 24 h [22]: 11.9 µM; selectivity ratio [23]: 2.7; MIC (Pseudomonas aeruginosa [24]): 18 µM; selectivity ratio [25]: 2.7; selectivity ratio [26]: 0.67; MIC (Klebsiella pneumoniae [27]): 18 µM; selectivity ratio [28]: 2.7; selectivity ratio [29]: 0.67; selectivity ratio [30]: 0.33; MIC (Acinetobacter baumannii [31]): 2.2 µM; selectivity ratio [32]: 2
N#Cc1ccc2c(c1)-c1ccccc1[I+]2 | 78 | 2.5 | > 71 µM | 2.5 | 0.32 | 71 µM | 71 µM | 18 µM | 18 µM | > 0.32 | 8.8 µM | 71 µM | 20 | > 0.32 | 0.32 | 8.8 µM | 2.5 | > 71 µM | > 71 µM | 0.29 µM | MIC (Staphylococcus aureus): 8.8 µM; selectivity ratio [21]: 531; CC50 at 24 h [22]: 22.3 µM; selectivity ratio [23]: 0.13; MIC (Pseudomonas aeruginosa [24]): 71 µM; selectivity ratio [25]: 2.5; selectivity ratio [26]: 0.13; MIC (Klebsiella pneumoniae [27]): 71 µM; selectivity ratio [28]: 0.13; selectivity ratio [29]: 0.63; selectivity ratio [30]: > 0.32; MIC (Acinetobacter baumannii [31]): 2.2 µM; selectivity ratio [32]: 10
COc1ccc2c(c1)-c1ccccc1[I+]2 | 19 | 0.58 | > 70 µM | 0.58 | > 0.29 | > 70 µM | 70 µM | 35 µM | 70 µM | > 0.29 | 35 µM | > 70 µM | 4.6 | > 0.29 | > 0.29 | 8.7 µM | 0.58 | > 70 µM | > 70 µM | 1.1 µM | MIC (Staphylococcus aureus): 35 µM; selectivity ratio [21]: 213; CC50 at 24 h [22]: 20.2 µM; selectivity ratio [23]: 0.58; MIC (Pseudomonas aeruginosa [24]): > 70 µM; selectivity ratio [25]: 0.29; selectivity ratio [26]: 0.29; MIC (Klebsiella pneumoniae [27]): 70 µM; selectivity ratio [28]: 0.58; selectivity ratio [29]: 0.29; selectivity ratio [30]: > 0.29; MIC (Acinetobacter baumannii [31]): 8.7 µM; selectivity ratio [32]: 4.6
Cc1ccc2c(c1)[I+]c1ccccc1-2.O=S(=O)([O-])C(F)(F)F | 6.4 | 0.81 | 72 µM | 0.41 | 0.11 | 36 µM | 18 µM | 18 µM | > 72 µM | 0.05 | 4.5 µM | 72 µM | 0.81 | 0.05 | 0.05 | 4.5 µM | 0.398 | 72 µM | 72 µM | 0.57 µM | MIC (Staphylococcus aureus): 9.05 µM; selectivity ratio [21]: 15.8; CC50 at 24 h [22]: 3.6 µM; selectivity ratio [23]: 0.21; MIC (Pseudomonas aeruginosa [24]): 72 µM; selectivity ratio [25]: 0.11; selectivity ratio [26]: > 0.05; MIC (Klebsiella pneumoniae [27]): 36 µM; selectivity ratio [28]: 0.41; selectivity ratio [29]: 0.05; selectivity ratio [30]: 0.05; MIC (Acinetobacter baumannii [31]): 4.5 µM; selectivity ratio [32]: 3.2
Clc1ccc2c(c1)-c1ccccc1[I+]2 | 30 | 7.5 | 35 µM | 3.7 | 0.93 | 17 µM | 8.7 µM | 4.3 µM | 8.7 µM | 0.93 | 2.2 µM | 17 µM | 1.9 | 0.47 | 0.93 | 4.3 µM | 3.7 | 17 µM | 35 µM | 0.54 µM | MIC (Staphylococcus aureus): 4.3 µM; selectivity ratio [21]: 194; CC50 at 24 h [22]: 16.1 µM; selectivity ratio [23]: 3.7; MIC (Pseudomonas aeruginosa [24]): 8.7 µM; selectivity ratio [25]: 3.7; selectivity ratio [26]: 1.9; MIC (Klebsiella pneumoniae [27]): 35 µM; selectivity ratio [28]: 3.7; selectivity ratio [29]: 1.9; selectivity ratio [30]: 0.47; MIC (Acinetobacter baumannii [31]): 2.2 µM; selectivity ratio [32]: 30
